According to ChEMBL document CHEMBL3046367, “Potent and specific bactericidal effect of juglone (5-hydroxy-1,4-naphthoquinone) on the fire blight pathogen Erwinia amylovora” (J Agric Food Chem, 2012):
Values after ≈ are worked out from the molar mass of the structure shown. Active and inactive are the calls of the source. No cut-off for these calls is given here.

Assays:
Erwinia amylovora [1] = assay: Bactericidal activity against Erwinia amylovora 295/93 assessed as growth inhibition in King's B full medium measured at pH 7.2 after overnight incubation by suspension culture assay; assay type: functional
Summary of the method: (§1)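 Growth inhibition in suspension culture in King's B medium (peptone, K2HPO4, MgSO4, glycerol; pH 7.2). Overnight culture diluted to OD600 0.2, compound added from stocks in ethanol or DMSO (up to 5% v/v) beside solvent controls; 28 °C, 200 rpm; OD600 read at 0–8 h every 2 h and at 15 or 24 h. MIC = lowest concentration giving complete growth inhibition after overnight incubation; at least triplicate.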

Erwinia amylovora [2] = assay: Bactericidal activity against Erwinia amylovora bv.4 assessed as growth inhibition after 10 min; assay type: functional; details: bv.4, 10 min
Erwinia amylovora [3] = assay: Bactericidal activity against mixture of two strains of Erwinia amylovora 295/93 and 763 inoculated in Malus x domestica cv. Gala flowers assessed as prevention of infection at 0.06% applied two times at 2 hr after bacterial exposure measured after 8 to 10 days by In vitro flower inoculation assay; assay type: functional, 295/93/763
Summary of the method: (§2)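 Gala flowers (balloon stage, from greenhouse-forced potted trees) opened on 10% sucrose at 28 °C for 24 h, in series of 20. Each inoculated with 1 μL of a 1×10^7 CFU/mL mix of strains 295/93 and 763 on the styles. After 2 h, sprayed twice with 150 μL; water as negative control. Kept at 70% humidity and 22 °C, with a water-plus-fungicide spray at day 2. Infected flowers per series scored at 8–10 days; assay valid only if water controls reached ≥50% infection.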

Erwinia amylovora [4] = assay: Bactericidal activity against Erwinia amylovora 295/93 assessed as growth inhibition at 2.5 uM at pH 4.0 to 8.0 by suspension culture assay; assay type: functional, organism-based
Summary of the method: (§3)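 E. amylovora 295/93 grown in King's B medium brought to pH values between 4 and 8 with 1 M HCl or NaOH before sterilisation. Culture set to OD600 0.2, 28 °C, 200 rpm, OD600 monitored over time; solvent controls run in parallel.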

Erwinia amylovora [5] = assay: Bactericidal activity against Erwinia amylovora 295/93 assessed as colony growth inhibition at 25 uM at pH 4.5 by plating assay in presence of 0.5 mg/l mushroom tyrosinase; assay type: functional, organism-based
Erwinia pyrifoliae = assay: Bactericidal activity against Erwinia pyrifoliae 4171 assessed as growth inhibition at pH 7.2 by suspension culture assay; assay type: functional; summary of the method: as §1
Erwinia amylovora [6] = assay: Bactericidal activity against Erwinia amylovora 295/93 assessed as growth inhibition at 10 uM preincubated for 1 hr with visible light by suspension culture assay; assay type: functional, organism-based
Summary of the method: (§4)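 1 mM stock in ethanol exposed for 1 h to bright sunlight (UV plus visible) or to sunlight behind a UV-blocking glass screen; dark-kept solution as control. Added at nominal 10 μM to growing E. amylovora suspension cultures; growth followed by OD600.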

Erwinia billingiae = assay: Bactericidal activity against Erwinia billingiae 6830 assessed as growth inhibition at pH 7.2 by suspension culture assay; assay type: functional; summary of the method: as §1
Pseudomonas fluorescens = assay: Bactericidal activity against Pseudomonas fluorescens A506 assessed as growth inhibition at pH 7.2 by suspension culture assay; assay type: functional; summary of the method: as §1
Erwinia amylovora [7] = assay: Bactericidal activity against Erwinia amylovora 295/93 assessed as colony growth inhibition at 25 uM at pH 7.2 by plating assay in presence of 0.5 mg/l mushroom tyrosinase; assay type: functional, organism-based
Erwinia amylovora [8] = assay: Bactericidal activity against Erwinia amylovora 797 assessed as growth inhibition at pH 7.2 by suspension culture assay; assay type: functional; summary of the method: as §1
Erwinia amylovora [9] = assay: Bactericidal activity against Erwinia amylovora 237R assessed as growth inhibition at pH 7.2 by suspension culture assay; assay type: functional; summary of the method: as §1
Bacillus subtilis = assay: Bactericidal activity against Bacillus subtilis NCTC 10315 assessed as growth inhibition at pH 7.2 by suspension culture assay; assay type: functional; summary of the method: as §1
Erwinia amylovora [10] = assay: Bactericidal activity against Erwinia amylovora 295/93 assessed as growth inhibition applied as spray solution; assay type: functional, organism-based
Erwinia amylovora [11] = assay: Bactericidal activity against Erwinia amylovora 894 assessed as growth inhibition at pH 7.2 by suspension culture assay; assay type: functional; summary of the method: as §1
Erwinia amylovora [12] = assay: Bactericidal activity against Erwinia amylovora 363 assessed as growth inhibition at pH 7.2 by suspension culture assay; assay type: functional; summary of the method: as §1
Erwinia amylovora [13] = assay: Bactericidal activity against Erwinia amylovora 846 assessed as growth inhibition at pH 7.2 by suspension culture assay; assay type: functional; summary of the method: as §1
Escherichia coli = assay: Bactericidal activity against Escherichia coli assessed as growth inhibition at pH 7.2 by suspension culture assay; assay type: functional; summary of the method: as §1
Erwinia amylovora [14] = assay: Bactericidal activity against 2x10^8 CFU/mL Erwinia amylovora 295/93 cells assessed as late restarting of growth from surviving cells at <10 uM by suspension culture assay; assay type: functional, organism-based
Erwinia amylovora [15] = assay: Bactericidal activity against Erwinia amylovora 513 assessed as growth inhibition at pH 7.2 by suspension culture assay; assay type: functional; summary of the method: as §1
Erwinia amylovora [16] = assay: Bactericidal activity against Erwinia amylovora 295/93 at 10 uM after 30 min; assay type: functional, organism-based
Summary of the method: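 Bactericidal versus bacteriostatic test: about 10^5 E. amylovora cells in suspension culture exposed to 10 μM for 30 min, then plated on King's B medium to check for surviving colonies.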

Pantoea agglomerans = assay: Bactericidal activity against Pantoea agglomerans 599 assessed as growth inhibition at pH 7.2 by suspension culture assay; assay type: functional; summary of the method: as §1
[17] = system: Pectobacterium carotovorum; assay: Bactericidal activity against Pectobacterium carotovorum NCPB 312 assessed as growth inhibition at pH 7.2 by suspension culture assay; assay type: functional; summary of the method: as §1
Erwinia tasmaniensis = assay: Bactericidal activity against Erwinia tasmaniensis 37/10 assessed as growth inhibition at pH 7.2 by suspension culture assay; assay type: functional; summary of the method: as §1
Erwinia amylovora [18] = assay: Bactericidal activity against Erwinia amylovora 385R assessed as growth inhibition at pH 7.2 by suspension culture assay; assay type: functional; summary of the method: as §1
Erwinia amylovora [19] = assay: Bactericidal activity against Erwinia amylovora 872 assessed as growth inhibition at pH 7.2 by suspension culture assay; assay type: functional; summary of the method: as §1
Erwinia amylovora [20] = assay: Bactericidal activity against Erwinia amylovora 627 assessed as growth inhibition at pH 7.2 by suspension culture assay; assay type: functional; summary of the method: as §1
Erwinia amylovora [21] = assay: Bactericidal activity against Erwinia amylovora 782 assessed as growth inhibition at pH 7.2 by suspension culture assay; assay type: functional; summary of the method: as §1
Erwinia piriflorinigrans = assay: Bactericidal activity against Erwinia piriflorinigrans 5888 assessed as growth inhibition at pH 7.2 by suspension culture assay; assay type: functional; summary of the method: as §1
Erwinia amylovora [22] = assay: Bactericidal activity against Erwinia amylovora 562 assessed as growth inhibition at pH 7.2 by suspension culture assay; assay type: functional; summary of the method: as §1
Erwinia amylovora [23] = assay: Bactericidal activity against Erwinia amylovora 792 assessed as growth inhibition at pH 7.2 by suspension culture assay; assay type: functional; summary of the method: as §1
Erwinia amylovora [24] = assay: Bactericidal activity against Erwinia amylovora 871 assessed as growth inhibition at pH 7.2 by suspension culture assay; assay type: functional; summary of the method: as §1
Erwinia amylovora [25] = assay: Bactericidal activity against mixture of two strains of Erwinia amylovora 295/93 and 763 inoculated in Malus x domestica cv. Gala flowers assessed as prevention of infection at 0.01 mM applied two times at 2 hr after bacterial exposure measured after 8 to 10 days by In vitro flower inoculation assay; assay type: functional, 295/93/763; summary of the method: as §2
Erwinia amylovora [26] = assay: Bactericidal activity against Erwinia amylovora 657 assessed as growth inhibition at pH 7.2 by suspension culture assay; assay type: functional; summary of the method: as §1
Erwinia amylovora [27] = assay: Bactericidal activity against Erwinia amylovora 295/93 assessed as inhibition of bacterial growth under infection conditions in hrp gene expression inducing medium at pH 7.0 after overnight incubation by suspension culture assay; assay type: functional
Summary of the method: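 E. amylovora 295/93 started at OD600 0.2, 28 °C with shaking, OD600 followed. MIC = lowest concentration completely inhibiting growth after overnight incubation, beside solvent controls.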

Erwinia amylovora [28] = assay: Bactericidal activity against Erwinia amylovora 295/93 assessed as growth inhibition at pH 4.5 after overnight incubation by suspension culture assay; assay type: functional; summary of the method: as §3
Erwinia amylovora [29] = assay: Bactericidal activity against Erwinia amylovora 793 assessed as growth inhibition at pH 7.2 by suspension culture assay; assay type: functional; summary of the method: as §1
Erwinia amylovora [30] = assay: Bactericidal activity against Erwinia amylovora 893 assessed as growth inhibition at pH 7.2 by suspension culture assay; assay type: functional; summary of the method: as §1
[31] = Activity of Agaricus bisporus (mushroom) tyrosinase assessed as drug oxidation by photometric analysis; assay type: ADME
Erwinia amylovora [32] = assay: Bactericidal activity against Erwinia amylovora 295/93 assessed as growth inhibition at 10 uM preincubated for 1 hr with UV/visible light by suspension culture assay; assay type: functional, organism-based; summary of the method: as §4

O=C1C=CC(=O)c2c(O)ccc(O)c21 [NAPHTHAZALIN]
MIC (Erwinia amylovora [1]): 10 µM (≈ 1.9 µg/mL)

O=C1C=CC(=O)C=C1 [BENZOQUINONE]
MIC (Erwinia amylovora [1]): 100 µM (≈ 10.8 µg/mL)
MIC (Erwinia amylovora [2]): 10 µM (≈ 1.08 µg/mL)

CC1=CC(=O)c2c(O)cccc2C1=O [PLUMBAGIN]
MIC (Erwinia amylovora [1]): 100 µM (≈ 18.8 µg/mL)

CC(C)=CC[C@@H](O)C1=CC(=O)c2c(O)ccc(O)c2C1=O [SHIKONIN]
MIC (Erwinia amylovora [1]): 100 µM (≈ 28.8 µg/mL)

O=C1c2ccccc2C(=O)c2c1ccc(O)c2O
MIC (Erwinia amylovora [1]): inactive

O=C1c2cccc(O)c2C(=O)c2c(O)cc(CO)cc21
MIC (Erwinia amylovora [1]): inactive

CC1=CC(=O)c2ccccc2C1=O [MENADIONE]
MIC (Erwinia amylovora [1]): 250 µM (≈ 43 µg/mL)

CN[C@@H]1[C@H](O[C@H]2[C@H](O[C@H]3[C@H](O)[C@@H](O)[C@H](N=C(N)N)[C@@H](O)[C@@H]3N=C(N)N)O[C@@H](C)[C@]2(O)C=O)O[C@@H](CO)[C@H](O)[C@H]1O [STREPTOMYCIN]
Efficacy (Erwinia amylovora [3]): 75%
MIC (Erwinia amylovora [1]): 10 µM (≈ 5.82 µg/mL)

O=C1C=CC(=O)c2c(O)cccc21 [JUGLONE]
growth inhibition (GI) (Erwinia amylovora [4]): inactive
growth inhibition (GI) (Erwinia amylovora [5]): Active
MIC (Erwinia pyrifoliae): 20 µM (≈ 3.48 µg/mL)
growth inhibition (GI) (Erwinia amylovora [6]): Active
MIC (Erwinia billingiae): 1000 µM (≈ 174 µg/mL)
MIC (Pseudomonas fluorescens): > 1000 µM
growth inhibition (GI) (Erwinia amylovora [7]): inactive
MIC (Erwinia amylovora [8]): 20 µM (≈ 3.48 µg/mL)
MIC (Erwinia amylovora [9]): 10 µM (≈ 1.74 µg/mL)
MIC (Bacillus subtilis): 50 µM (≈ 8.71 µg/mL)
growth inhibition (GI) (Erwinia amylovora [10]): Active
MIC (Erwinia amylovora [11]): 10 µM (≈ 1.74 µg/mL)
MIC (Erwinia amylovora [12]): 20 µM (≈ 3.48 µg/mL)
MIC (Erwinia amylovora [13]): 20 µM (≈ 3.48 µg/mL)
MIC (Escherichia coli): 1000 µM (≈ 174 µg/mL)
Activity (Erwinia amylovora [14]): Active
MIC (Erwinia amylovora [15]): 10 µM (≈ 1.74 µg/mL)
Activity (Erwinia amylovora [16]): Active
MIC (Pantoea agglomerans): 500 µM (≈ 87.1 µg/mL)
MIC [17]: 500 µM (≈ 87.1 µg/mL)
MIC (Erwinia amylovora [1]): 10 µM (≈ 1.74 µg/mL)
MIC (Erwinia tasmaniensis): 500 µM (≈ 87.1 µg/mL)
MIC (Erwinia amylovora [18]): 10 µM (≈ 1.74 µg/mL)
MIC (Erwinia amylovora [19]): 20 µM (≈ 3.48 µg/mL)
MIC (Erwinia amylovora [20]): 20 µM (≈ 3.48 µg/mL)
MIC (Erwinia amylovora [21]): 10 µM (≈ 1.74 µg/mL)
MIC (Erwinia piriflorinigrans): 500 µM (≈ 87.1 µg/mL)
MIC (Erwinia amylovora [22]): 10 µM (≈ 1.74 µg/mL)
MIC (Erwinia amylovora [23]): 10 µM (≈ 1.74 µg/mL)
MIC (Erwinia amylovora [24]): 10 µM (≈ 1.74 µg/mL)
Efficacy (Erwinia amylovora [25]): 67%
MIC (Erwinia amylovora [26]): 10 µM (≈ 1.74 µg/mL)
MIC (Erwinia amylovora [27]): 5 µM (≈ 0.871 µg/mL)
MIC (Erwinia amylovora [28]): 2.5 µM (≈ 0.435 µg/mL)
MIC (Erwinia amylovora [29]): 10 µM (≈ 1.74 µg/mL)
MIC (Erwinia amylovora [30]): 10 µM (≈ 1.74 µg/mL)
Activity [31]: Active
growth inhibition (GI) (Erwinia amylovora [32]): inactive

Cc1cc(O)c2c(c1)C(=O)c1cc(O)cc(O)c1C2=O
MIC (Erwinia amylovora [1]): inactive

O=C1C(O)=C(C2=C(O)C(=O)c3ccccc3C2=O)C(=O)c2ccccc21
MIC (Erwinia amylovora [1]): inactive

CC1=C(C)C(=O)C(C)=C(C)C1=O
MIC (Erwinia amylovora [1]): inactive

O=C1c2ccccc2C(=O)c2c1cc(S(=O)(=O)O)c(O)c2O
MIC (Erwinia amylovora [1]): inactive

O=C1C=C(O)C(=O)c2ccccc21 [LAWSONE]
MIC (Erwinia amylovora [1]): 2500 µM (≈ 435 µg/mL)

O=C1c2ccccc2C(=O)c2ccccc21
MIC (Erwinia amylovora [1]): inactive

Cc1cc(O)c2c(c1)C(=O)c1cccc(O)c1C2=O
MIC (Erwinia amylovora [1]): inactive

O=C(O)c1cc(O)c2c(c1)C(=O)c1cccc(O)c1C2=O
MIC (Erwinia amylovora [1]): inactive

COc1cc(O)c2c(c1)C(=O)c1cc(C)cc(O)c1C2=O
MIC (Erwinia amylovora [1]): inactive
